# Measured values as given in PubChem BioAssay.
# Calls of active or inactive are those of the source.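 How the source made its calls, unless noted: active means inhibition above 20% together with a positive visual image hit; inconclusive means visual image hit but inhibition not above 20%; inactive means no visual image hit.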
# Experiments:
# [1] = inhibitors of TNFa-induced NFkB p65 translocation, primary screen, imaging, HUVEC, MLSMR starter and 10KST1 sets (AID 438); conditions: HUVEC TNFa-induced p65 nuclear translocation; cell count: measured here: nuclei count (cytotoxicity indicator), at 2.08 µM; inhibition: at 2 µM, stronger effect = higher value, 0% TNFa-plus-vehicle, 100% no-TNFa wells;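 further: compound added about 3h40 before a 20 min TNFalpha stimulation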;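 on inhibition: signal is the nuclear over cytoplasmic p65 intensity ratio per well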
# [2] = inhibitors of E-selectin induction by TNFa, primary screen, imaging, HUVEC, immunofluorescence, MLSMR starter and 10KST1 sets (AID 487;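 active means visually confirmed hit in the image check and inhibition above 20%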;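 on inhibition: signal is fraction of cell area covered by stained E-selectin grains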;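 on nuclei count: 100% = median nuclei count of all wells on the same plate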); conditions: HUVEC TNFalpha-induced E-selectin immunofluorescence imaging, at 2 µM; inhibition: stronger effect = higher value; nuclei count: measured here: cell number, toxicity
# [3] = DUSP6 inhibitors restoring Erk phosphorylation by chemical complementation, primary imaging in DUSP6-transfected HeLa (AID 609;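 active means compounds giving at least 50% inhibition in the cell-based MKP-3 phosphatase rescue imaging test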;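 on inhibition: phospho-Erk level distribution per well compared with pooled transfected vehicle control wells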); conditions: HeLa MKP-3 transfected, phospho-Erk imaging KS statistic, at 10 µM, cells stimulated with TPA for 15 min
# [4] = molecular target: Dual specificity protein phosphatase 6 (Homo sapiens) (UniProt Q16828); assay: as above; conditions: HeLa MKP-3 transfected, phospho-Erk imaging KS statistic; at 10 µM; stronger effect = higher value; cells stimulated with TPA for 15 min
# [5] = molecular target: Voltage-gated potassium channel subunit beta-2 (Rattus norvegicus) (UniProt P62483); assay: KvBeta enzyme negative modulators, primary screen, biochemical, NADPH fluorescence (AID 622;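 active means fluorescence slope higher than the sample average by over 3 SD, cut at about -0.22 in these data, passing the limit was not always enough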;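 further: slope of raw intensity against log time taken from 70 to 1610 s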); conditions: recombinant KvBeta, 4-cyanobenzaldehyde reduction, at 10 µM, stronger effect = higher value
# [6] = molecular target: Voltage-gated potassium channel subunit beta-2 (Rattus norvegicus) (UniProt P62483); assay: KvBeta positive modulators, primary screen, biochemical, NADPH fluorescence (AID 623;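 active means NADPH fluorescence slope more negative than the mean of all samples by about 3 SD, 99.7% confidence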;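 further: fluorescence intensity change per second fitted from 20 to 320 s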); conditions: Recombinant KvBeta, NADPH fluorescence decrease slope, 10 min; at 10 µM; stronger effect = lower value
# [7] = molecular target: Alpha-2C adrenergic receptor (Homo sapiens) (UniProt P18825); assay: modulators of alpha2C/GIRK thallium flux, primary screen, cell-based, HEK293 alpha2C/GIRK1/2 (AID 624;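 active means fluorescence slope after compound addition differing from the mean of all screened samples at 99.7% confidence, in either direction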;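 further: slope of fluorescence ratio to pre-addition baseline per second over 15 to 24 s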); conditions: thallium flux BTC fluorescence, at 10 µM, actives lie on both sides
# [8] = inhibitors of larval lipid processing in zebrafish, primary screen, whole organism, PED6 fluorescence, gall bladder and intestine (AID 686;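 active means a full or partial loss of lipid-probe fluorescence in the fish gall bladder, intestine or both, judged by eye; inactive means no fluorescence loss, or compound toxic to the fish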;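 further: larvae 5 to 7 days old with five fish per well; signal comes from phospholipase A2 cleavage of quenched PED6 carried via bile; overnight exposure to compound and PED6 before scoring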); conditions: Zebrafish larvae PED6 lipid processing, fluorescence scoring; screened at 20 µM (by protocol)
# How it was run: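 Also added: quenched phospholipase substrate PED6, 100 nM final, ingested by larvae; System: zebrafish larvae, 5-7 d; Quantity: 5 larvae per well; Compound: 20 µM single dose; Schedule: overnight compound and PED6 incubation; Read-out: visual per-well fluorescence inhibition score; Measured by: By-eye fluorescence microscopy; Medium: E3.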
# [9] = inhibitors of Chlamydomonas gravitaxis, primary screen, whole organism, Chlamydomonas reinhardtii, WT vs cilia-less mutant, absorbance, 96-well (AID 463189;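 active means inhibition at or above 50% relative to wild type and mutant plate controls; inactive means inhibition below 50%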;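 further: 0% = wild type cc124 cells in DMSO and 100% = ciliumless bld1 mutant cells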); conditions: OD600 absorbance, 2 days, at 10 µM, stronger effect = higher value
# [10] = measured here: cell density z-score
# [11] = measured here: nuclear c-Myc green intensity z-score
# [12] = measured here: nuclear pErk red intensity z-score, stronger effect = higher value
# Chain of Voltage-gated potassium channel subunit beta-2 (Rattus norvegicus) (P62483 whole entry, looked up): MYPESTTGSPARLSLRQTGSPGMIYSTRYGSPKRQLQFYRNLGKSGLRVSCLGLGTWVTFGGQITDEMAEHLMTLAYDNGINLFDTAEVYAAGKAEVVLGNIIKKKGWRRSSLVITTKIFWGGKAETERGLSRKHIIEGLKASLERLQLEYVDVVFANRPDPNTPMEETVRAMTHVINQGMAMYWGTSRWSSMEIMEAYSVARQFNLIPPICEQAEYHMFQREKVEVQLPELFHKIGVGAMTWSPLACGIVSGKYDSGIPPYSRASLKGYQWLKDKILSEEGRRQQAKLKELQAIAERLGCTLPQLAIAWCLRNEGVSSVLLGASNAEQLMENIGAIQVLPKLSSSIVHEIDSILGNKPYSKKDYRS
# Chain of Dual specificity protein phosphatase 6 (Homo sapiens) (Q16828 whole entry, looked up): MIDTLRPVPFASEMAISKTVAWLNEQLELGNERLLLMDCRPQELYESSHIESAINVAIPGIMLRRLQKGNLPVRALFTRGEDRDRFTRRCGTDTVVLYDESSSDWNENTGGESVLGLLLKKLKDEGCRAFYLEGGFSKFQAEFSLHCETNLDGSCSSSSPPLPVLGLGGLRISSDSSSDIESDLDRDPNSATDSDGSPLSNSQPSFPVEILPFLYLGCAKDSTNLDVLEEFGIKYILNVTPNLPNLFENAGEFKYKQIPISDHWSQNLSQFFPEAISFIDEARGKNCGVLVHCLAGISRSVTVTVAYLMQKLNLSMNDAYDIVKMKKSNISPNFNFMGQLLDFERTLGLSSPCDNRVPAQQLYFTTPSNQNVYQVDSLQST
# Chain of Alpha-2C adrenergic receptor (Homo sapiens) (P18825 whole entry, looked up): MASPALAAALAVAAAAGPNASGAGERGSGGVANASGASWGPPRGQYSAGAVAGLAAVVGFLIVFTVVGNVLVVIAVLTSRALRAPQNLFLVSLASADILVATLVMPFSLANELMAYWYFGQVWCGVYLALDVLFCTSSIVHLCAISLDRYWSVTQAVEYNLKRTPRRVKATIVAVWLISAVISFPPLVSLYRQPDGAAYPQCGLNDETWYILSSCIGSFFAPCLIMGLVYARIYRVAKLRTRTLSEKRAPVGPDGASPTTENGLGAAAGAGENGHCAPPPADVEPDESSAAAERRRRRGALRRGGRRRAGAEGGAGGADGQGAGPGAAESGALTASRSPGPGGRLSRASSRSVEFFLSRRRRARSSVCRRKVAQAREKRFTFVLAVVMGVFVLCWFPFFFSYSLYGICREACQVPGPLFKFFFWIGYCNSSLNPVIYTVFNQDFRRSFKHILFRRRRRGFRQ
Compound,cell count [1],inhibition [1],inhibition [2],nuclei count [2],"z-score [3, 10]","z-score [3, 11]","z-score [3, 12]",inhibition [4],fluorescence slope [5],NADPH fluorescence slope [6],slope [7],outcome [8],inhibition [9]
Clc1ccccc1-c1nnc2sc(-c3ccco3)nn12,568,-10.6% (inactive),37.2% (inactive),88.5%,-0.391,-0.433,1.6,4.72% (inactive),-0.43 (inactive),-4.6e-05 (inactive),0.00572 (inactive),inactive,85.1% (active)
Cc1ccccc1C(=O)c1ccc2c(c1)n(C)c(=O)n2C,547,-22.1% (inactive),-296% (inactive),200%,1.43,-1.34,1.32,5.65% (inactive),-0.512 (inactive),-5.8e-05 (inactive),0.00384 (inactive),inactive,0.416% (inactive)
COC(=O)c1ccc(C(=O)OC)c(NC(=O)c2cc3ccccc3o2)c1,641,-12.1% (inactive),15.1% (inactive),175%,2.88,-0.375,-1.4,6.51% (inactive),-0.377 (inactive),-5.2e-05 (inactive),0.00547 (inactive),inactive,-2.3% (inactive)
CC(C)(C)C1CCC2(CC1)C(C#N)=C(SCC(=O)Nc1ccccc1)NC(=O)C2C#N (stereo unspecified),390,-3.7% (inactive),-138% (inactive),85.7%,-1.51,-1.06,-0.683,9.39% (inactive),-0.461 (inactive),9.2e-06 (inactive),0.0063 (inactive),inactive; toxic,10.8% (inactive)
COC(=O)c1ccc(C2C(C(=O)c3cc4ccccc4o3)=C(O)C(=O)N2CCCN(C)C)cc1 (stereo unspecified),423,-8.1% (inactive),-11.6% (inactive),167%,0.389,1.47,0.581,-6.48% (inactive),-0.405 (inactive),-7.3e-05 (inactive),0.00626 (inactive),inactive,-1.14% (inactive)
CN1CCN(CC(=O)Nc2nc(-c3ccccc3)cs2)CC1,667,-3.3% (inactive),-41.9% (inactive),149%,-1.89,1.19,0.906,0.671% (inactive),-0.462 (inactive),-0.000262 (inactive),0.0053 (inactive),inactive,8.3% (inactive)
ClC(Br)=C(n1cnc2ccccc21)n1cnc2ccccc21,536,-11% (inactive),-108% (inactive),155%,1.2,-0.506,-1.02,16.1% (inactive),-0.523 (inactive),-3.7e-05 (inactive),0.00536 (inactive),inactive,30.5% (inactive)
c1ccc(Cc2nn[nH]n2)cc1,659,-11% (inactive),49.2% (inactive),144%,-1.16,0.713,1.02,-3.95% (inactive),-0.426 (inactive),-5.4e-05 (inactive),0.00705 (inactive),inactive,-10.1% (inactive)
O=C(CCC(=O)CCN1CCCCC1)CCN1CCCCC1,641,-2.1% (inactive),5.3% (inactive),170%,-0.3,1.66,0.253,15.1% (inactive),-0.506 (inactive),-0.000129 (inactive),0.00498 (inactive),inactive,12.4% (inactive)
COc1ccc2c(=O)c(-c3nc(C)cs3)coc2c1,559,-18.2% (inactive),-220% (inactive),141%,1.07,0.0883,0.691,1.98% (inactive),-0.543 (inactive),-3.8e-05 (inactive),0.0045 (inactive),inactive,1.43% (inactive)
Cc1noc(NS(=O)(=O)c2ccc(NC(=O)COc3ccccc3)cc2)c1C,641,-10.1% (inactive),29.8% (inactive),182%,-0.876,0.527,-0.0095,-11.5% (inactive),-0.376 (inactive),-3.7e-05 (inactive),0.00522 (inactive),inactive,4.64% (inactive)
COc1ccc(S(=O)(=O)N2CCC(N3CCCCC3)CC2)cc1,454,-22.7% (inactive),-217% (inactive),148%,0.445,-1.43,-2.35,29.3% (inactive),-0.314 (inactive),-2e-05 (inactive),0.00443 (inactive),inactive,68% (active)
COC(=O)CN(c1nc(C)c(Br)c(OC)n1)S(=O)(=O)c1ccc(C)cc1,598,6.5% (inactive),-10.9% (inactive),142%,0.877,0.344,0.387,9.82% (inactive),-0.379 (inactive),-2.1e-05 (inactive),0.0055 (inactive),inactive,-5.5% (inactive)
COC(=O)c1[nH]c2cc(OC)ccc2c1NC(=O)CN1CCC(C(N)=O)CC1,363,2.6% (inactive),14.4% (inactive),134%,0.612,-0.732,-0.532,9.42% (inactive),-0.434 (inactive),-0.000147 (inactive),0.00651 (inactive),inactive,25.6% (inactive)
COc1cccc(-c2nnc3sc(-c4ccco4)nn23)c1,467,-4% (inactive),3.6% (inactive),105%,1.05,-0.932,-0.641,8.31% (inactive),-0.463 (inactive),1.3e-05 (inactive),0.00496 (inactive),active; weak signal in gallbladder and intestine,38.1% (inactive)
Cc1cc(=O)oc(C)c1C(=O)N1CCN(Cc2ccc3c(c2)OCO3)CC1,387,-8.4% (inactive),-58.3% (inactive),158%,-0.184,-0.833,-0.4,9.42% (inactive),-0.451 (inactive),-0.000128 (inactive),0.00491 (inactive),inactive,21.2% (inactive)
CCCc1cc(-c2nc(N)ncc2-c2ccc3c(c2)OCCCO3)c(O)cc1OC,570,-16.3% (inactive),-136% (inactive),122%,0.844,-1.91,-0.934,11.9% (inactive),-0.519 (inactive),-5.4e-05 (inactive),0.00422 (inactive),inactive,91.5% (active)
N#CC(C(=O)NC1CCCCC1)c1nc2ccccc2nc1N1CCN(c2ccccc2F)CC1 (stereo unspecified),449,6.9% (inactive),-71.6% (inactive),150%,0.949,-0.507,0.00921,7.83% (inactive),-0.432 (inactive),-1.4e-05 (inactive),0.00608 (inactive),inactive,1.07% (inactive)
Cc1ccccc1NC(=O)NCCc1nc2ccccc2[nH]1,543,1.8% (inactive),-92.3% (inactive),163%,-1.18,-0.333,2.49,-11% (inactive),-0.474 (inactive),-0.000294 (inactive),0.00493 (inactive),inactive,-6.75% (inactive)
N/C(CCCN1CCCCC1)=N/O,498,-6% (inactive),28.3% (inactive),108%,1.83,-0.291,0.182,17.3% (inactive),-0.509 (inactive),-8e-06 (inactive),0.00607 (inactive),inactive,12.2% (inactive)
COc1ccccc1Nc1ncc(-c2cccs2)s1,545,-13.8% (inactive),-286% (inactive),200%,-0.0769,-1.21,0.25,1.48% (inactive),-0.5 (inactive),-5.4e-05 (inactive),0.00327 (inactive),inactive,11.6% (inactive)
CCOC(=O)c1n[nH]c2ccccc12,354,-6.3% (inactive),-168% (inactive),110%,0.791,-0.274,-1.01,6.04% (inactive),-0.399 (inactive),1.6e-05 (inactive),0.00468 (inactive),inactive,-13% (inactive)
COc1ccccc1N1CCN(C(=O)c2c(C)cc(=O)oc2C)CC1,275,-1.5% (inactive),-18.9% (inactive),95.9%,-0.53,2.24,-0.762,11.4% (inactive),-0.461 (inactive),-8.2e-05 (inactive),0.00477 (inactive),inactive,-9.22% (inactive)
Nc1nonc1OCCc1ccccc1,540,-5.8% (inactive),-31.5% (inactive),160%,0.698,1.41,0.0192,-6.06% (inactive),-0.439 (inactive),-4.6e-05 (inactive),0.00604 (inactive),inactive,-3.19% (inactive)
COc1ccccc1N1CCN(CCOc2c(OC)cccc2OC)CC1,492,-10.5% (inactive),-105% (inactive),116%,-1.56,1.65,0.711,-3.98% (inactive),-0.469 (inactive),-0.000262 (inactive),0.00445 (inactive),inactive,-3.94% (inactive)
CN=C1c2cc3c(Br)c(OC)ccc3n2CCN1C,550,-16.9% (inactive),-28.8% (inactive),142%,0.29,-0.368,0.361,8.31% (inactive),-0.493 (inactive),-5.7e-05 (inactive),0.00409 (inactive),inactive; toxic,-2.97% (inactive)
CN1C(=O)CC(N2CCN(c3ccc(Cl)c(Cl)c3)CC2)C1=O (stereo unspecified),379,-3.9% (inactive),-80.8% (inactive),94.7%,-1.07,0.418,-1.7,5.65% (inactive),-0.541 (inactive),-7.5e-05 (inactive),0.00484 (inactive),inactive,0.241% (inactive)
